According to ChEMBL document CHEMBL1127054, “3-Aryl-2-(3'-substituted-1',2',4'-oxadiazol-5'-yl)tropane analogues of cocaine: affinities at the cocaine binding site at the dopamine, serotonin, and norepinephrine transporters” (J Med Chem, 1993):

Columns and labels:
[1] = target: Norepinephrine transporter (Rattus norvegicus, UniProt Q9WTR4); assay: Binding affinity towards norepinephrine transporter by displacement of [3H]nisoxetine radioligand from rat brain
[2] = target: Sodium-dependent dopamine transporter (Rattus norvegicus, UniProt P23977); assay: Binding affinity towards Dopamine transporter by displacement of [3H]WIN-35428 radioligand from rat brain
[3] = target: Sodium-dependent serotonin transporter (Rattus norvegicus, UniProt P31652); assay: Binding affinity towards serotonin transporter by displacement of [3H]- paroxetine radioligand from rat brain
In short: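 Midbrain tissue (1.5 mg original wet weight) with 0.2 nM [3H]paroxetine in 50 mM Tris, 120 mM NaCl, 5 mM KCl, pH 7.4, for 90 min at room temperature; nonspecific binding defined with 1 μM citalopram. Terminated by filtration through polyethylenimine-soaked GF/B filters with ice-cold buffer washes. Mean ± SE of four triplicate experiments.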

[4] = target: Monoamine transporters; serotonin & dopamine (Rattus norvegicus) (UniProt P31652+P23977); assay: Ratio between serotonin transporter and Dopamine transporter; type: protein assay
[5] = target: Monoamine transporters; Norepininephrine & dopamine (Rattus norvegicus) (UniProt P23977+Q9WTR4); assay: Ratio between norepinephrine and Dopamine transporter; type: protein assay

Sequence of Norepinephrine transporter (Q9WTR4 whole entry): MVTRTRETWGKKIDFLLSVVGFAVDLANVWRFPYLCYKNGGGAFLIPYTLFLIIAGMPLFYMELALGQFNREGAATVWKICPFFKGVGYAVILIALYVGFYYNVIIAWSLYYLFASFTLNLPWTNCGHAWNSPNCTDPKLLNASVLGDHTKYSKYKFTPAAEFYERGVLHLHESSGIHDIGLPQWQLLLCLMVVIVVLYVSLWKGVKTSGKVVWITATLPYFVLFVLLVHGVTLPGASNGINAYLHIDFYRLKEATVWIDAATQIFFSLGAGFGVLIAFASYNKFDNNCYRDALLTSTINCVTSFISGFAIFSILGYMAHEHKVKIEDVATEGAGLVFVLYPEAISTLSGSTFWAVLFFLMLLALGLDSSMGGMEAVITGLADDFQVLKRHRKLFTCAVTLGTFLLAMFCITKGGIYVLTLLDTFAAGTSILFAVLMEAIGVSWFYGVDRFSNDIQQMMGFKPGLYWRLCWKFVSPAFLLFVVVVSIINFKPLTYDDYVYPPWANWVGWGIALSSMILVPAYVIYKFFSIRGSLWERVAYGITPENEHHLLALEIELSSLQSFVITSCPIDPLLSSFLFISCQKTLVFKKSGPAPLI
Sequence of Sodium-dependent serotonin transporter (P31652 whole entry): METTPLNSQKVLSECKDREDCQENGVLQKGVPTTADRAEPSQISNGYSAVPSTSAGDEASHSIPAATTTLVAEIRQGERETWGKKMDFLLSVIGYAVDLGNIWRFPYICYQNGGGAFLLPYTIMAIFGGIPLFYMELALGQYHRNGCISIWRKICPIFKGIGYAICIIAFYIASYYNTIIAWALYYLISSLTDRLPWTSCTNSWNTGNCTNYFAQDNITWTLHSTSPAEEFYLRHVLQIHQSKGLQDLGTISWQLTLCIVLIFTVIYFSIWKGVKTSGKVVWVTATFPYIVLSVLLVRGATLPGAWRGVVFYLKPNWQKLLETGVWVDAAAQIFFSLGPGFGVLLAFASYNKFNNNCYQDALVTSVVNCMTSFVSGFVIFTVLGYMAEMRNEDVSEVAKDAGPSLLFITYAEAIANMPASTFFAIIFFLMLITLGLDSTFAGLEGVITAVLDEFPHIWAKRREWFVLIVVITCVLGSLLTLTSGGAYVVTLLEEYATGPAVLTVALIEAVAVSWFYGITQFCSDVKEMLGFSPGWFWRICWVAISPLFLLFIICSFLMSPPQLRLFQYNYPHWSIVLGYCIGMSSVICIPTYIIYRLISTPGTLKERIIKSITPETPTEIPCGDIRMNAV
Sequence of Sodium-dependent dopamine transporter (P23977 whole entry): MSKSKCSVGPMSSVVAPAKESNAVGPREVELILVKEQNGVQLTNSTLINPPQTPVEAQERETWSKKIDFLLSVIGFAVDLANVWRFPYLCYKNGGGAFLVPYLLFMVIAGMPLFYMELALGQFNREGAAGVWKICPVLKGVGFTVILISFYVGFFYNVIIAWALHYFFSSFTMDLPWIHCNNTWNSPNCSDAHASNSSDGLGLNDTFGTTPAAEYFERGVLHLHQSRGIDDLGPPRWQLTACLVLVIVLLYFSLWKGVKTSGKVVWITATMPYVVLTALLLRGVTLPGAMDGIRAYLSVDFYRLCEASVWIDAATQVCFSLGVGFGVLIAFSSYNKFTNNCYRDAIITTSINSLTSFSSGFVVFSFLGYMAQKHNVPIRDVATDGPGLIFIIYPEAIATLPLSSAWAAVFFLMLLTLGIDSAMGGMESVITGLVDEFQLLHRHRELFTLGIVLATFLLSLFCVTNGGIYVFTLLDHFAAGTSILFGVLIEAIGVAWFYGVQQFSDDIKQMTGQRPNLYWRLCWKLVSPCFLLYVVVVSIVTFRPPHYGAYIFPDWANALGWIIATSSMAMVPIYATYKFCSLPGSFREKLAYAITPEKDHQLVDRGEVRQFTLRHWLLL
Sequence of Monoamine transporters; serotonin & dopamine (Rattus norvegicus) (P23977 whole entry, looked up): as the sequence (P23977 whole entry) above
Sequence of Monoamine transporters; serotonin & dopamine (Rattus norvegicus) (P31652 whole entry, looked up): as the sequence (P31652 whole entry) above

Which results are given for `CC(C)c1noc(C2C3CC[C@H](C[C@@H]2c2ccc(Cl)cc2)N3C)n1` (some centres undefined)?
IC50 [1]: 0.135 µM; IC50 [2]: 0.006 µM; IC50 [3]: 3.46 µM; Ratio [4]: 577; Ratio [5]: 23

Which IC50 [1] does the source give for `COC(=O)[C@@H]1C2CC[C@H](C[C@@H]1c1ccccc1)N2C` here?
The IC50 was 0.92 µM.

What does the source list for `Cc1noc(C2C3CC[C@H](C[C@@H]2c2ccccc2)N3C)n1` (stereo in doubt; 7) [listing 1 of 2 here]?
Ratio [4]: 144; Ratio [5]: 176

`COc1ccc(-c2noc(C3C4CC[C@H](C[C@@H]3c3ccc(Cl)cc3)N4C)n2)cc1` (some centres undefined) was tested. Which IC50 [1] did it give?
Its IC50 is 0.835 µM.

And the IC50 [2]?
Its IC50 is 0.00181 µM.

And the IC50 [3]?
The IC50 was 0.337 µM.

And the Ratio [4]?
Its Ratio is 186.

And the Ratio [5]?
Its Ratio is 461.

What does the source list for `Cc1noc(C2C3CC[C@H](C[C@@H]2c2ccccc2)N3C)n1` (stereo in doubt; 5a) [listing 1 of 2 here]?
IC50 [1]: 7.88 µM; IC50 [2]: 0.1 µM; IC50 [3]: 3.83 µM

Which results are given for `Cc1ccc([C@H]2C[C@H]3CCC(C2C(=O)Oc2ccccc2)N3C)cc1` (some centres undefined)?
IC50 [1]: 5.83 µM; IC50 [2]: 0.00327 µM; IC50 [3]: 24.5 µM; Ratio [5]: 1780

Which results are given for `Cc1noc(C2C3CC[C@H](C[C@@H]2c2ccccc2)N3C)n1` (stereo in doubt; 5a) [listing 2 of 2 here]?
Ratio [4]: 38; Ratio [5]: 79

With `Cc1noc(C2C3CC[C@H](C[C@@H]2c2ccccc2)N3C)n1` (stereo in doubt; 8) [listing 1 of 2 here] as the compound, how does the IC50 [1] read?
The IC50 was 6.99 µM.

And the IC50 [2]?
The IC50 was 0.167 µM.

And the IC50 [3]?
Its IC50 is 40.6 µM.

`Cc1noc(C2C3CC[C@H](C[C@@H]2c2ccccc2)N3C)n1` (stereo in doubt; 8) [listing 2 of 2 here] was tested. Which Ratio [4] did it give?
Its Ratio is 243.

And the Ratio [5]?
The Ratio was 42.

How did the IC50 [1] turn out when `CC(C)OC(=O)C1C2CC[C@H](C[C@@H]1c1ccc(Cl)cc1)N2C` (some centres undefined) was run?
The IC50 was 0.778 µM.

And the IC50 [2]?
The IC50 was 0.00141 µM.

What about the IC50 [3] of the same compound?
Its IC50 is 1.4 µM.

And the Ratio [5]?
Its Ratio is 551.

For `Cc1ccc([C@H]2C[C@H]3CCC(C2c2nc(-c4ccccc4)no2)N3C)cc1` (some centres undefined), which IC50 [1] is on record?
The IC50 was 0.06 µM.

And the IC50 [2]?
Its IC50 is 0.00233 µM.

And the IC50 [3]?
Its IC50 is 1.07 µM.

And the Ratio [4]?
The Ratio was 459.

And the Ratio [5]?
Its Ratio is 26.

How did the IC50 [1] turn out when `CN1C2CC[C@@H]1C[C@H](c1ccc(Cl)cc1)C2c1nc(-c2ccc(Br)cc2)no1` (some centres undefined) was run?
Its IC50 is 1.83 µM.

And the IC50 [2]?
The IC50 was 0.00344 µM.

What about the IC50 [3] of the same compound?
The IC50 was 0.106 µM.

What about the Ratio [4] of the same compound?
The Ratio was 31.

And the Ratio [5]?
The Ratio was 532.

For `CN1C2CCC1C(C(=O)Oc1ccccc1)C(c1ccc(Cl)cc1)C2` (centres undefined), which IC50 [1] is on record?
Its IC50 is 2.96 µM.

What about the IC50 [2] of the same compound?
Its IC50 is 0.00199 µM.

What about the Ratio [5] of the same compound?
The Ratio was 1490.

With `CN1C2CC[C@@H]1C[C@H](c1ccc(Cl)cc1)C2c1nc(-c2ccc(Cl)cc2)no1` (some centres undefined) as the compound, how does the IC50 [1] read?
The IC50 was 4.07 µM.

What about the IC50 [2] of the same compound?
Its IC50 is 0.00406 µM.

What about the IC50 [3] of the same compound?
The IC50 was 0.404 µM.

And the Ratio [4]?
Its Ratio is 100.

And the Ratio [5]?
Its Ratio is 1000.

What does the source list for `Cc1noc(C2C3CC[C@H](C[C@@H]2c2ccccc2)N3C)n1` (stereo in doubt; 6) [listing 1 of 2 here]?
Ratio [4]: 32; Ratio [5]: 69

Which IC50 [1] does the source give for `Cc1noc(C2C3CC[C@H](C[C@@H]2c2ccc(Cl)cc2)N3C)n1` (some centres undefined) here?
Its IC50 is 0.363 µM.

What about the IC50 [3] of the same compound?
Its IC50 is 2.58 µM.

With `CN1C2CC[C@@H]1C[C@H](c1ccc(Cl)cc1)C2c1nc(-c2ccccc2)no1` (some centres undefined) as the compound, how does the IC50 [1] read?
Its IC50 is 0.245 µM.

And the IC50 [2]?
The IC50 was 0.00162 µM.

What about the IC50 [3] of the same compound?
Its IC50 is 0.195 µM.

And the Ratio [4]?
The Ratio was 120.

And the Ratio [5]?
Its Ratio is 151.

With `Cc1noc(C2C3CC[C@H](C[C@@H]2c2ccccc2)N3C)n1` (stereo in doubt; 6) [listing 2 of 2 here] as the compound, how does the IC50 [1] read?
Its IC50 is 71 µM.

And the IC50 [2]?
Its IC50 is 1.03 µM.

What about the IC50 [3] of the same compound?
The IC50 was 33.1 µM.

How did the IC50 [1] turn out when `Cc1noc(C2C3CC[C@H](C[C@@H]2c2ccccc2)N3C)n1` (stereo in doubt; 7) [listing 2 of 2 here] was run?
Its IC50 is 35.8 µM.

And the IC50 [2]?
The IC50 was 0.204 µM.

And the IC50 [3]?
The IC50 was 29.4 µM.
